# Data from ChEMBL document CHEMBL1151448, “Comparative antianaerobic activities of doripenem determined by MIC and time-kill analysis” (2008).
# Active and inactive are the calls of the source. The calls are words filed in the database; no cut-off is given here.
# Key:
# Clostridium perfringens [1] = test: Antimicrobial activity against Clostridium perfringens isolated from intra-abdominal infection and pelvic inflammatory disease patients after 48 hrs by time kill analysis; assay type: functional
# Outline: (§1)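 Macrodilution in prereduced brucella broth with 5% laked horse blood cells, 5 μg/ml hemin and 1 μg/ml vitamin K1. Final inoculum 10^6 to 10^7 CFU/ml, prepared inside the anaerobe chamber. Vials incubated 48 h at 35°C in a shaking water bath. MIC read by inspecting the time-kill tubes, alongside an antibiotic-free growth control.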
# Clostridioides difficile [2] = test: Antimicrobial activity against Clostridium difficile isolated from intra-abdominal infection and pelvic inflammatory disease patients after 48 hrs by agar dilution method; assay type: functional
# Outline: (§2)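 CLSI agar dilution on brucella blood agar supplemented with laked sheep blood, hemin and vitamin K. Inocula of about 1 × 10^5 CFU/spot were applied by Steers replicator, and plates were incubated 48 h at 35°C in an anaerobic glove box. MIC was the concentration giving marked growth reduction versus the anaerobic control plate. QC strains were included each run, and β-lactamase was detected by Cefinase disk.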
# Prevotella intermedia [3] = test: Antimicrobial activity against beta lactamase-positive Prevotella intermedia isolated from intra-abdominal infection and pelvic inflammatory disease patients after 48 hrs by agar dilution method; assay type: functional; outline: as §2
# Prevotella intermedia [4] = test: Antimicrobial activity against beta lactamase-positive Prevotella intermedia isolated from intra-abdominal infection and pelvic inflammatory disease patients after 48 hrs by time kill analysis; assay type: functional
# Outline: (§3)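 The MIC was read by inspecting macrodilution time-kill tubes. Vials held prereduced brucella broth with 5% laked horse blood cells, hemin 5 μg/ml and vitamin K1 1 μg/ml. Final inoculum was 10^6–10^7 CFU/ml, prepared inside the anaerobe chamber. Vials were incubated 48 h at 35°C in a shaking water bath.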
# Bacteroides ovatus = test: Antimicrobial activity against beta lactamase-positive Bacteroides ovatus isolated from intra-abdominal infection and pelvic inflammatory disease patients after 48 hrs by agar dilution method; assay type: functional; outline: as §2
# [5] = test system: Paeniclostridium sordellii; test: Antimicrobial activity against Clostridium sordellii isolated from intra-abdominal infection and pelvic inflammatory disease patients after 48 hrs by agar dilution method; assay type: functional; settings: Paraclostridium sordellii; outline: as §2
# Fusobacterium nucleatum = test: Antimicrobial activity against beta lactamase-positive Fusobacterium nucleatum isolated from intra-abdominal infection and pelvic inflammatory disease patients after 48 hrs by time kill analysis; assay type: functional; outline: as §3
# [6] = test system: Paraclostridium bifermentans; test: Antimicrobial activity against Clostridium bifermentans isolated from intra-abdominal infection and pelvic inflammatory disease patients after 48 hrs by agar dilution method; assay type: functional; outline: as §2
# Anaerococcus prevotii = test: Antimicrobial activity against Anaerococcus prevotii isolated from intra-abdominal infection and pelvic inflammatory disease patients after 48 hrs by agar dilution method; assay type: functional; outline: as §2
# Clostridium perfringens [7] = test: Bactericidal activity against Clostridium perfringens isolated from intra-abdominal infection and pelvic inflammatory disease patients assessed as bacterial killing at MIC after 24 hrs by time kill analysis; assay type: functional
# Outline: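 Time-kill in prereduced brucella broth with 5% laked horse blood cells, hemin and vitamin K1. […] Viable counts taken at 6, 12, 24 and 48 h, plates incubated 48 h anaerobically. Kill scored as 90%, 99% or 99.9%; 99.9% defines bactericidal.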
# Clostridioides difficile [8] = test: Antimicrobial activity against Clostridium difficile isolated from intra-abdominal infection and pelvic inflammatory disease patients after 48 hrs by time kill analysis; assay type: functional; outline: as §1
# Finegoldia magna [9] = test: Bactericidal activity against beta lactamase-positive Finegoldia magna isolated from intra-abdominal infection and pelvic inflammatory disease patients assessed as bacterial killing at MIC after 24 hrs by time kill analysis; assay type: functional
# Outline: (§4)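 Anaerobic macrodilution time-kill. Inoculum from brucella blood plates, prepared and diluted in prereduced brucella broth inside the anaerobe chamber. Final 10^6 to 10^7 CFU/ml in prereduced brucella broth with 5% laked horse blood cells, 5 μg/ml hemin and 1 μg/ml vitamin K1. […] Shaken at 35°C for 48 h. Viable counts taken at 6, 12, 24 and 48 h. 99.9% kill taken as bactericidal.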
# Prevotella intermedia [10] = test: Bactericidal activity against beta lactamase-positive Prevotella intermedia isolated from intra-abdominal infection and pelvic inflammatory disease patients assessed as bacterial killing at MIC after 24 hrs by time kill analysis; assay type: functional; outline: as §4
# Prevotella corporis = test: Antimicrobial activity against beta lactamase-positive Prevotella corporis isolated from intra-abdominal infection and pelvic inflammatory disease patients after 48 hrs by agar dilution method; assay type: functional; outline: as §2
# Phocaeicola vulgatus = test: Antimicrobial activity against beta lactamase-positive Bacteroides vulgatus isolated from intra-abdominal infection and pelvic inflammatory disease patients after 48 hrs by agar dilution method; assay type: functional; outline: as §2
# [11] = test system: Peptoniphilus asaccharolyticus; test: Antimicrobial activity against Peptoniphilus asaccharolyticus isolated from intra-abdominal infection and pelvic inflammatory disease patients after 48 hrs by agar dilution method; assay type: functional; outline: as §2
# [12] = test system: Bacteroides thetaiotaomicron; test: Antimicrobial activity against beta lactamase-positive Bacteroides thetaiotaomicron isolated from intra-abdominal infection and pelvic inflammatory disease patients after 48 hrs by time kill analysis; assay type: functional; outline: as §3
# Porphyromonas gingivalis = test: Antimicrobial activity against Porphyromonas gingivalis isolated from intra-abdominal infection and pelvic inflammatory disease patients after 48 hrs by agar dilution method; assay type: functional; outline: as §2
# Clostridium cadaveris = test: Antimicrobial activity against Clostridium cadaveris isolated from intra-abdominal infection and pelvic inflammatory disease patients after 48 hrs by agar dilution method; assay type: functional; outline: as §2
# Finegoldia magna [13] = test: Bactericidal activity against beta lactamase-positive Finegoldia magna isolated from intra-abdominal infection and pelvic inflammatory disease patients assessed as 99.9% bacterial killing at 2 times MIC after 48 hrs by time kill analysis; assay type: functional, organism-based
# Outline: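 Macrodilution time-kill in prereduced brucella broth with 5% laked horse blood, hemin 5 μg/ml and vitamin K1 1 μg/ml, at final inoculum 10^6–10^7 CFU/ml. […] Viable counts were taken at 6, 12, 24 and 48 h on plates incubated 48 h anaerobically. 99.9% kill was taken as bactericidal.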
# Fusobacterium mortiferum = test: Antimicrobial activity against beta lactamase-positive Fusobacterium mortiferum isolated from intra-abdominal infection and pelvic inflammatory disease patients after 48 hrs by agar dilution method; assay type: functional; outline: as §2
# Finegoldia magna [14] = test: Antimicrobial activity against Finegoldia magna isolated from intra-abdominal infection and pelvic inflammatory disease patients after 48 hrs by agar dilution method; assay type: functional; outline: as §2
# Finegoldia magna [15] = test: Antimicrobial activity against beta lactamase-positive Finegoldia magna isolated from intra-abdominal infection and pelvic inflammatory disease patients after 48 hrs by time kill analysis; assay type: functional; outline: as §3
# Anaerococcus tetradius = test: Antimicrobial activity against Anaerococcus tetradius isolated from intra-abdominal infection and pelvic inflammatory disease patients after 48 hrs by agar dilution method; assay type: functional; outline: as §2
# Prevotella disiens = test: Antimicrobial activity against beta lactamase-positive Prevotella disiens isolated from intra-abdominal infection and pelvic inflammatory disease patients after 48 hrs by agar dilution method; assay type: functional; outline: as §2
# Prevotella bivia = test: Antimicrobial activity against beta lactamase-positive Prevotella bivia isolated from intra-abdominal infection and pelvic inflammatory disease patients after 48 hrs by agar dilution method; assay type: functional; outline: as §2
# [16] = test system: Enterocloster clostridioformis; test: Antimicrobial activity against Clostridium clostridioforme isolated from intra-abdominal infection and pelvic inflammatory disease patients after 48 hrs by agar dilution method; assay type: functional; outline: as §2
# Prevotella buccae = test: Antimicrobial activity against beta lactamase-positive Prevotella buccae isolated from intra-abdominal infection and pelvic inflammatory disease patients after 48 hrs by agar dilution method; assay type: functional; settings: Segatella buccae; outline: as §2
# [17] = test system: Clostridium paraputrificum; test: Antimicrobial activity against Clostridium paraputrificum isolated from intra-abdominal infection and pelvic inflammatory disease patients after 48 hrs by agar dilution method; assay type: functional; outline: as §2
compound,measurement,setting,value
C[C@@H](O)[C@H]1C(=O)N2C(C(=O)O)=C(S[C@@H]3CN[C@H](C(=O)N(C)C)C3)[C@H](C)[C@H]12 [MEROPENEM],MIC,Clostridium perfringens [1],0.03 µg/mL
same,MIC50,Clostridioides difficile [2],2 µg/mL
same,MIC90,Clostridioides difficile [2],4 µg/mL
same,MIC50,Prevotella intermedia [3],0.03 µg/mL
same,MIC90,Prevotella intermedia [3],0.125 µg/mL
same,MIC,Prevotella intermedia [4],0.03 µg/mL
same,MIC,Bacteroides ovatus,0.25 µg/mL
same,MIC50,Bacteroides ovatus,0.25 µg/mL
same,MIC90,Bacteroides ovatus,0.5 µg/mL
same,MIC,[5],0.06 µg/mL
same,MIC,Fusobacterium nucleatum,0.008 µg/mL
same,MIC,[6],0.125 µg/mL
same,MIC,Anaerococcus prevotii,≤ 0.016 µg/mL
same,Activity,Clostridium perfringens [7],90%
same,MIC,Clostridioides difficile [8],1 µg/mL
same,Activity,Finegoldia magna [9],90%
same,Activity,Prevotella intermedia [10],90%
same,MIC50,Prevotella corporis,0.03 µg/mL
same,MIC90,Prevotella corporis,0.06 µg/mL
same,MIC50,Phocaeicola vulgatus,0.25 µg/mL
same,MIC90,Phocaeicola vulgatus,1 µg/mL
same,MIC,[11],≤ 0.016 µg/mL
same,MIC50,[11],≤ 0.016 µg/mL
same,MIC90,[11],0.03 µg/mL
same,MIC,[12],0.25 µg/mL
same,MIC,Porphyromonas gingivalis,≤ 0.016 µg/mL
same,MIC,Clostridium cadaveris,0.03 µg/mL
same,Activity,Finegoldia magna [13],inactive
same,MIC50,Fusobacterium mortiferum,0.125 µg/mL
same,MIC90,Fusobacterium mortiferum,0.5 µg/mL
same,MIC,Finegoldia magna [14],0.06 µg/mL
same,MIC50,Finegoldia magna [14],0.06 µg/mL
same,MIC90,Finegoldia magna [14],0.125 µg/mL
same,MIC,Finegoldia magna [15],0.06 µg/mL
same,MIC,Anaerococcus tetradius,0.03 µg/mL
same,MIC50,Anaerococcus tetradius,0.03 µg/mL
same,MIC,Prevotella disiens,0.03 µg/mL
same,MIC50,Prevotella disiens,0.03 µg/mL
same,MIC90,Prevotella disiens,0.125 µg/mL
same,MIC50,Prevotella bivia,0.06 µg/mL
same,MIC90,Prevotella bivia,0.125 µg/mL
same,MIC,[16],1 µg/mL
same,MIC,Prevotella buccae,0.06 µg/mL
same,MIC50,Prevotella buccae,0.06 µg/mL
same,MIC90,Prevotella buccae,0.06 µg/mL
same,MIC,[17],0.25 µg/mL
